Tests used:
Rattus norvegicus [1] = assay: Biodistribution in Sprague-Dawley rat thyroid 15 minutes after intravenous administration, [99mTc]/[125I] IAP ratio); type: ADME, organism-based, Thyroid gland; conditions: in vivo, 0.25 h
Outline: (§1)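 99mTc complex and [125I]iodoantipyrine were co-injected iv into rats. Rats were killed by cardiectomy at 2 or 15 min, and organs were excised, weighed and gamma-counted in two channels with spillover correction. The ratio is 99mTc percent dose divided by 125I percent dose in the same organ, averaged over three rats. Radiochemical purity of the complexes was >95% by reversed-phase HPLC.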

Rattus norvegicus [2] = assay: Biodistribution in Sprague-Dawley rat muscle 2 minutes after intravenous administration, [99mTc]/[125I] IAP ratio); type: ADME, organism-based, Muscle tissue; conditions: in vivo; outline: as §1
Rattus norvegicus [3] = assay: Biodistribution in Sprague-Dawley rat lungs(2) 15 minutes after intravenous administration, [99mTc]/[125I] IAP ratio); type: ADME, organism-based, Lung; conditions: in vivo, 0.25 h; outline: as §1
Rattus norvegicus [4] = assay: Biodistribution in Sprague-Dawley rat stomach 15 minutes after intravenous administration, [99mTc]/[125I] IAP ratio); type: ADME, organism-based; conditions: in vivo, 0.25 h; outline: as §1
Rattus norvegicus [5] = assay: Biodistribution in Sprague-Dawley rat stomach 2 minutes after intravenous administration, [99mTc]/[125I] IAP ratio); type: ADME, organism-based; conditions: in vivo; outline: as §1
Rattus norvegicus [6] = assay: Biodistribution in Sprague-Dawley rat heart 15 minutes after intravenous administration, [99mTc]/[125I] IAP ratio); type: ADME, organism-based; conditions: in vivo, 0.25 h; outline: as §1
Rattus norvegicus [7] = assay: Biodistribution in Sprague-Dawley rat liver 15 minutes after intravenous administration, [99mTc]/[125I] IAP ratio); type: ADME, organism-based; conditions: in vivo, 0.25 h; outline: as §1
Rattus norvegicus [8] = assay: Biodistribution in Sprague-Dawley rat small intestine 2 minutes after intravenous administration, [99mTc]/[125I] IAP ratio); type: ADME, organism-based; conditions: in vivo; outline: as §1
Rattus norvegicus [9] = assay: Biodistribution in Sprague-Dawley rat kidneys(2) 2 minutes after intravenous administration, [99mTc]/[125I] IAP ratio); type: ADME, organism-based, Kidney; conditions: in vivo; outline: as §1
Rattus norvegicus [10] = assay: Biodistribution in Sprague-Dawley rat thyroid 2 minutes after intravenous administration, [99mTc]/[125I] IAP ratio); type: ADME, organism-based, Thyroid gland; conditions: in vivo; outline: as §1
Rattus norvegicus [11] = assay: Biodistribution in Sprague-Dawley rat spleen 2 minutes after intravenous administration, [99mTc]/[125I] IAP ratio); type: ADME, organism-based; conditions: in vivo; outline: as §1
Homo sapiens = species on record: Homo sapiens; assay: The human serum protein binding activity was determined; type: functional
Outline: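 Equilibrium dialysis: 0.4 mL pooled human serum against 0.4 mL 0.15 M phosphate buffer pH 7.4 containing 99mTc complex (~0.025 μCi), rotated 18 h at 37 °C. Both sides weighed and counted; percent free = buffer/serum radioactivity concentration ratio × 100. Membrane counted afterwards to check membrane binding.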

Rattus norvegicus [12] = assay: Biodistribution in Sprague-Dawley rat liver 2 minutes after intravenous administration, [99mTc]/[125I] IAP ratio); type: ADME, organism-based; conditions: in vivo; outline: as §1
Rattus norvegicus [13] = assay: Biodistribution in Sprague-Dawley rat brain 15 minutes after intravenous administration, [99mTc]/[125I] IAP ratio); type: ADME, organism-based; conditions: in vivo, 0.25 h; outline: as §1
Rattus norvegicus [14] = assay: Biodistribution in Sprague-Dawley rat skin 15 minutes after intravenous administration, [99mTc]/[125I] IAP ratio); type: ADME, organism-based, Zone of skin; conditions: in vivo, 0.25 h; outline: as §1
Rattus norvegicus [15] = assay: Biodistribution in Sprague-Dawley rat heart 2 minutes after intravenous administration, [99mTc]/[125I] IAP ratio); type: ADME, organism-based; conditions: in vivo; outline: as §1
Rattus norvegicus [16] = assay: Biodistribution in Sprague-Dawley rat spleen 15 minutes after intravenous administration, [99mTc]/[125I] IAP ratio); type: ADME, organism-based; conditions: in vivo, 0.25 h; outline: as §1
Rattus norvegicus [17] = assay: Biodistribution in Sprague-Dawley rat lungs(2) 2 minutes after intravenous administration, [99mTc]/[125I] IAP ratio); type: ADME, organism-based, Lung; conditions: in vivo; outline: as §1
Rattus norvegicus [18] = assay: Biodistribution in Sprague-Dawley rat skin 2 minutes after intravenous administration, [99mTc]/[125I] IAP ratio); type: ADME, organism-based, Zone of skin; conditions: in vivo; outline: as §1
Rattus norvegicus [19] = assay: Biodistribution in Sprague-Dawley rat blood 2 minutes after intravenous administration, [99mTc]/[125I] IAP ratio); type: ADME, organism-based; conditions: in vivo; outline: as §1
Rattus norvegicus [20] = assay: Biodistribution in Sprague-Dawley rat brain 2 minutes after intravenous administration.; type: ADME, organism-based; conditions: in vivo
Outline: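 Rats received the 99mTc complex iv together with [125I]iodoantipyrine as internal reference and were killed by cardiectomy. Brain was excised, weighed and gamma-counted. Percent dose/organ was obtained by comparing tissue activity with diluted aliquots of the injected dose, averaged over three rats. Radiochemical purity of the complexes was >95% by HPLC.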

Rattus norvegicus [21] = assay: Biodistribution in Sprague-Dawley rat kidneys(2) 15 minutes after intravenous administration, [99mTc]/[125I] IAP ratio); type: ADME, organism-based, Kidney; conditions: in vivo, 0.25 h; outline: as §1
[22] = Partition coefficient was determined at pH 7.0.; type: ADME; conditions: octanol/water
Outline: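 99mTc-labelled BAT complex shaken with 3 g each of 1-octanol and 0.1 M phosphate buffer (pH 7.0), vortexed 3 min at room temperature, centrifuged 5 min. Two 0.5 g samples per layer counted in a well counter; PC = cpm/g octanol over cpm/g buffer. Octanol layer repartitioned until values were consistent; usually repeated three times.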

Rattus norvegicus [23] = assay: Biodistribution in Sprague-Dawley rat small intestine 15 minutes after intravenous administration, [99mTc]/[125I] IAP ratio); type: ADME, organism-based; conditions: in vivo, 0.25 h; outline: as §1
Rattus norvegicus [24] = assay: Biodistribution in Sprague-Dawley rat muscle 15 minutes after intravenous administration, [99mTc]/[125I] IAP ratio); type: ADME, organism-based, Muscle tissue; conditions: in vivo, 0.25 h; outline: as §1
Rattus norvegicus [25] = assay: Biodistribution in Sprague-Dawley rat blood 15 minutes after intravenous administration, [99mTc]/[125I] IAP ratio); type: ADME, organism-based; conditions: in vivo, 0.25 h; outline: as §1

## CC(C)(S)CNCC(NCC(C)(C)S)c1ccccc1O (stereo unspecified)
Rattus norvegicus [1]
  Dose: 0.057%
Rattus norvegicus [2]
  Dose: 8.66%
Rattus norvegicus [3]
  Dose: 1.52%
Rattus norvegicus [4]
  Dose: 5.46%
Rattus norvegicus [5]
  Dose: 1.61%
Rattus norvegicus [6]
  Dose: 0.441%
Rattus norvegicus [7]
  Dose: 25.4%
Rattus norvegicus [8]
  Dose: 6.24%
Rattus norvegicus [9]
  Dose: 4.75%
Rattus norvegicus [10]
  Dose: 0.189%
Rattus norvegicus [11]
  Dose: 0.407%
Homo sapiens
  Free: 14.7%
Rattus norvegicus [12]
  Dose: 29%
Rattus norvegicus [13]
  Dose: 0.229%
Rattus norvegicus [14]
  Dose: 8.17%
Rattus norvegicus [15]
  Dose: 3.31%
Rattus norvegicus [16]
  Dose: 0.323%
Rattus norvegicus [17]
  Dose: 4.94%
Rattus norvegicus [18]
  Dose: 7.45%
Rattus norvegicus [19]
  Dose: 14.5%
Rattus norvegicus [20]
  Dose: 0.408%
Rattus norvegicus [21]
  Dose: 1.73%
[22]
  Partition coefficient: 248
Rattus norvegicus [23]
  Dose: 18.2%
Rattus norvegicus [24]
  Dose: 12.4%
Rattus norvegicus [25]
  Dose: 4.77%

Reference: ChEMBL document CHEMBL1123041, “Synthesis of new bis(aminoethanethiol) (BAT) derivatives: possible ligands for 99mTc brain imaging agents” (J Med Chem, 1985)
